Experiments:
[1] = test system: Human immunodeficiency virus 1; test: Antiviral activity against HIV1 P21 infected in human MT4 cells derived from viral passages with A-790742 harboring protease L23I, L33F, K45I, A71A/V, V77I, V82L, and I84V mutation assessed as reduction in viral cytopathogenicity treated 1 hr post infection measured 5 days post infection by MTT assay relative to wild type HIV1 pNL4-3; assay type: functional
Procedure, shortened: (§1)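 For the assay, 10⁶ MT-4 cells were infected at MOI 0.003, washed after 1 h, and plated at 10⁴ cells/well with eight serial compound dilutions in triplicate (0.5% DMSO final). MTT cytopathic read-out at day 5; EC50 from dose-response fitting.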

[2] = test system: Human immunodeficiency virus 1; test: Antiviral activity against HIV1 clone5 infected in HEK293 cells harboring A-790742-selected protease L63P, A71V, and V82G mutation assessed as reduction in viral replication by luciferase reporter gene assay relative to wild type HIV1 RF; assay type: functional
Procedure, shortened: (§2)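 Single-cycle assay: HEK-293 cells were cotransfected with luciferase-reporter HIV-1 protease clones plus a VSV-G expression vector. After 4 h, cells were replated at 2 × 10⁴/well over serial inhibitor dilutions in triplicate. Pseudovirus collected at 48 h infected fresh HEK-293 (10⁴/well). Luciferase read 48 h later gave % inhibition versus untreated and EC50. Fold change against WT pNL4-3-Luc (clones 1-4) or RF-Luc (clone 5) is the mean of three experiments.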

[3] = test system: Human immunodeficiency virus 1; test: Antiviral activity against HIV1 clone1 infected in HEK293 cells harboring A-790742-selected protease I84V mutation assessed as reduction in viral replication by luciferase reporter gene assay relative to wild type HIV1 pNL4-3; assay type: functional; procedure, shortened: as §2
[4] = test system: Human immunodeficiency virus 1; test: Antiviral activity against HIV1 P13 infected in human MT4 cells derived from viral passages with A-790742 harboring protease M46I, L63P, A71V, and V82G mutation assessed as reduction in viral cytopathogenicity treated 1 hr post infection measured 5 days post infection by MTT assay relative to wild type HIV1 RF; assay type: functional; procedure, shortened: as §1
[5] = test system: Human immunodeficiency virus 1; test: Antiviral activity against HIV1 clone4 infected in HEK293 cells harboring A-790742-selected protease L33F, A71V, G73S, V77I, V82L, and I84V mutation assessed as reduction in viral replication by luciferase reporter gene assay relative to wild type HIV1 pNL4-3; assay type: functional; procedure, shortened: as §2
[6] = test system: Human immunodeficiency virus 1; test: Antiviral activity against HIV1 P9 infected in human MT4 cells derived from viral passages with A-790742 harboring protease V82V/L and I84V mutation assessed as reduction in viral cytopathogenicity treated 1 hr post infection measured 5 days post infection by MTT assay relative to wild type HIV1 pNL4-3; assay type: functional; procedure, shortened: as §1
[7] = test system: Human immunodeficiency virus 1; test: Antiviral activity against HIV1 clone3 infected in HEK293 cells harboring A-790742-selected protease L33F, K45I, V82L, and I84V mutation assessed as reduction in viral replication by luciferase reporter gene assay relative to wild type HIV1 pNL4-3; assay type: functional; procedure, shortened: as §2
[8] = test system: Human immunodeficiency virus 1; test: Antiviral activity against HIV1 P15 infected in human MT4 cells derived from viral passages with A-790742 harboring protease L33L/F, K45I, V82L, and I84V mutation assessed as reduction in viral cytopathogenicity treated 1 hr post infection measured 5 days post infection by MTT assay relative to wild type HIV1 pNL4-3; assay type: functional; procedure, shortened: as §1
[9] = test system: Human immunodeficiency virus 1; test: Antiviral activity against HIV1 clone2 infected in HEK293 cells harboring A-790742-selected protease V82L mutation assessed as reduction in viral replication by luciferase reporter gene assay relative to wild type HIV1 pNL4-3; assay type: functional; procedure, shortened: as §2
[10] = test system: Human immunodeficiency virus 1; test: Antiviral activity against wild-type HIV1 pNL4-3 infected in human MT4 cells assessed as reduction in viral cytopathogenicity treated 1 hr post infection measured 5 days post infection in presence of 50% human serum by MTT assay; assay type: functional, organism-based; settings: Human immunodeficiency virus 1, pNL4-3, MT4
[11] = test system: Human immunodeficiency virus 1; test: Antiviral activity against HIV1 P25 infected in human MT4 cells harboring protease L10F, G16E, V32I, M46I, I47A, H69Y, I84V, and T91S mutation derived from viral passages with Lopinavir assessed as reduction in viral cytopathogenicity treated 1 hr post infection measured 5 days post infection by MTT assay; assay type: functional, organism-based; settings: Human immunodeficiency virus 1, P25, MT4; procedure, shortened: as §1
[12] = test system: Human immunodeficiency virus 1; test: Antiviral activity against HIV1 A17 infected in human MT4 cells harboring protease L10F, V32I, M46I, I47V, Q58E, and I84V mutation derived from viral passages with Lopinavir assessed as reduction in viral cytopathogenicity treated 1 hr post infection measured 5 days post infection by MTT assay; assay type: functional, organism-based; settings: Human immunodeficiency virus 1, A17, MT4; procedure, shortened: as §1
[13] = test system: Human immunodeficiency virus 1; test: Antiviral activity against wild-type HIV1 pNL4-3 infected in human MT4 cells assessed as reduction in viral cytopathogenicity treated 1 hr post infection measured 5 days post infection in absence of human serum by MTT assay; assay type: functional, organism-based; settings: Human immunodeficiency virus 1, pNL4-3, MT4; procedure, shortened: as §1
[14] = test system: Human immunodeficiency virus 1; test: Antiviral activity against wild-type HIV1 RF infected in human MT4 cells assessed as reduction in viral cytopathogenicity treated 1 hr post infection measured 5 days post infection in absence of human serum by MTT assay; assay type: functional, organism-based; settings: Human immunodeficiency virus 1, RF; procedure, shortened: as §1
[15] = test system: Human immunodeficiency virus 1; test: Antiviral activity against HIV1 isolate 4 infected in human MT4 cells obtained from protease inhibitor-resistant patient harboring protease N37T, M46I, Q58E, I64V, T74K, V77I, V82F, L90M mutation derived from viral passages with Lopinavir assessed as reduction in viral cytopathogenicity treated 1 hr post infection measured 5 days post infection by MTT assay relative to wild type HIV1 pNL4-3; assay type: functional
[16] = test system: Human immunodeficiency virus 1; test: Antiviral activity against HIV1 isolate 3 infected in human MT4 cells obtained from protease inhibitor-resistant patient harboring protease L10I, E35D, N37D, […], I54V, L63P, A71V, T74P, I84V, L90M, I93L mutation derived from viral passages with Lopinavir assessed as reduction in viral cytopathogenicity treated 1 hr post infection measured 5 days post infection by MTT assay relative to wild type …; assay type: functional
[17] = test system: Human immunodeficiency virus 1; test: Antiviral activity against HIV1 isolate 10 infected in human MT4 cells obtained from protease inhibitor-resistant patient harboring protease L10I, I13V, K20R, L33F, E35D, M36I, N37D, I54L, Q58E, I62V, L63P, A71V, V82A, I84V, L90M mutation derived from viral passages with Lopinavir assessed as reduction in viral cytopathogenicity treated 1 hr post infection measured 5 days post infection by MTT …; assay type: functional
[18] = test system: Human immunodeficiency virus 1; test: Antiviral activity against HIV1 isolate 9 infected in human MT4 cells obtained from protease inhibitor-resistant patient harboring protease L10I, I15I/V, K20R, L33F, E35D, M36I, N37D, R41K, K43I, M46I, I54V, I62V, L63P, A71T, I72T, V82A, I84V, L90M, I93L mutation derived from viral passages with Lopinavir assessed as reduction in viral cytopathogenicity treated 1 hr post infection measured 5 days …; assay type: functional
[19] = test system: Human immunodeficiency virus 1; test: Antiviral activity against HIV1 isolate 11 infected in human MT4 cells obtained from protease inhibitor-resistant patient harboring protease L10I, I15V, K20R, E21Q, E35D, M36I, N37D, R41K, M46L, I54V, I62V, L63P, A71V, T74D, P79A, V82T, I84V, I85V, L90M, I93L mutation derived from viral passages with Lopinavir assessed as reduction in viral cytopathogenicity treated 1 hr post infection measured …; assay type: functional
[20] = test system: Human immunodeficiency virus 1; test: Antiviral activity against HIV1 isolate 7 infected in human MT4 cells obtained from protease inhibitor-resistant patient harboring protease L10I, M46M/L, G48V, I54V, L63P, A71V, I72M, V77I, V82A, L90M, I93L mutation derived from viral passages with Lopinavir assessed as reduction in viral cytopathogenicity treated 1 hr post infection measured 5 days post infection by MTT assay relative to wild …; assay type: functional
[21] = test system: Human immunodeficiency virus 1; test: Antiviral activity against HIV1 isolate 5 infected in human MT4 cells obtained from protease inhibitor-resistant patient harboring protease L10F, I15V, M46I, L63P, A71V, I72L, V82T, I84V, I85V, L90M mutation derived from viral passages with Lopinavir assessed as reduction in viral cytopathogenicity treated 1 hr post infection measured 5 days post infection by MTT assay relative to wild type HIV1 …; assay type: functional
[22] = test system: Human immunodeficiency virus 1; test: Antiviral activity against HIV1 isolate 2 infected in human MT4 cells obtained from protease inhibitor-resistant patient harboring protease L10I, I15V, G16E, K20R, E35D, M36I, R41K, I54A, R57K, Q61D, A71V, I72R, V82A, L89I, L90M, Q92K mutation derived from viral passages with Lopinavir assessed as reduction in viral cytopathogenicity treated 1 hr post infection measured 5 days post infection by …; assay type: functional
[23] = test system: Human immunodeficiency virus 1; test: Antiviral activity against HIV1 isolate 12 infected in human MT4 cells obtained from protease inhibitor-resistant patient harboring protease L10I, I13V, K20I, E35D, M36I, M46I, I50V, I54V, R57K, I62V, L63P, A71V, V82A, L89V, L90M, Q92K mutation derived from viral passages with Lopinavir assessed as reduction in viral cytopathogenicity treated 1 hr post infection measured 5 days post infection by …; assay type: functional
[24] = test system: Human immunodeficiency virus 1; test: Antiviral activity against HIV1 B26 infected in human MT4 cells harboring protease L33F, K45I, M46I, I50V, I54V, A71V, and V82F mutation derived from viral passages with Lopinavir assessed as reduction in viral cytopathogenicity treated 1 hr post infection measured 5 days post infection by MTT assay; assay type: functional, organism-based; settings: Human immunodeficiency virus 1, B26, MT4; procedure, shortened: as §1
[25] = test system: Human immunodeficiency virus 1; test: Antiviral activity against HIV1 isolate 6 infected in human MT4 cells obtained from protease inhibitor-resistant patient harboring protease L10I, L24I, M46I, I54V, K55R, Q58E, L63P, I64V, A71V, V82A, T91A mutation derived from viral passages with Lopinavir assessed as reduction in viral cytopathogenicity treated 1 hr post infection measured 5 days post infection by MTT assay relative to wild type …; assay type: functional
[26] = test system: Human immunodeficiency virus 1; test: Antiviral activity against HIV1 isolate 8 infected in human MT4 cells obtained from protease inhibitor-resistant patient harboring protease L10I, I13V, L33F, E34Q, R41K, M46I, I54V, K55R, R57K, Q58E, I62V, L63P, A71V, I72I/T, G73S, V82A, I84V, L90M mutation derived from viral passages with Lopinavir assessed as reduction in viral cytopathogenicity treated 1 hr post infection measured 5 days post …; assay type: functional
[27] = test system: Human immunodeficiency virus 1; test: Antiviral activity against HIV1 isolate 13 infected in human MT4 cells obtained from protease inhibitor-resistant patient harboring protease L10I, K14R, L33F, E34Q, R41K, K45R, M46I, I50V, K55R, L63P, A71V, G73T, V77I, V82A, L90M, I93L mutation derived from viral passages with Lopinavir assessed as reduction in viral cytopathogenicity treated 1 hr post infection measured 5 days post infection by …; assay type: functional

SMILES | Ratio EC50 [1] | Ratio EC50 [2] | Ratio EC50 [3] | Ratio EC50 [4] | Ratio EC50 [5] | Ratio EC50 [6] | Ratio EC50 [7] | Ratio EC50 [8] | Ratio EC50 [9] | EC50 [10] [nM] | EC50 [11] [nM] | further results
CC(C)(C)NC(=O)[C@@H]1C[C@@H]2CCCC[C@@H]2CN1C[C@@H](O)[C@H](Cc1ccccc1)NC(=O)[C@H](CC(N)=O)NC(=O)c1ccc2ccccc2n1 | 5 | 28 | 1 | 21 | 1 | 3 | 0.4 | 4 | 1 |  |  | 
CC(C)CN(C[C@@H](O)[C@H](Cc1ccccc1)NC(=O)O[C@H]1CCOC1)S(=O)(=O)c1ccc(N)cc1 | 34 | 41 | 1 | 41 | 2 | 9 | 12 | 11 | 1 |  |  | 
CC(C)CN(C[C@@H](O)[C@H](Cc1ccccc1)NC(=O)O[C@H]1CO[C@H]2OCC[C@H]21)S(=O)(=O)c1ccc(N)cc1 |  | 59 | 1 |  | 7 |  | 12 |  | 1 | 40 | 857 | 
CCC[C@@]1(CCc2ccccc2)CC(O)=C([C@H](CC)c2cccc(NS(=O)(=O)c3ccc(C(F)(F)F)cn3)c2)C(=O)O1 |  |  |  |  | 6 |  |  |  |  | 7840 |  | EC50 [12]: 360 nM; EC50 [13]: 184 nM; EC50 [14]: 204 nM
CC(C)(C)NC(=O)[C@@H]1CN(Cc2cccnc2)CCN1C[C@@H](O)C[C@@H](Cc1ccccc1)C(=O)N[C@H]1c2ccccc2C[C@H]1O.O | 14 | 76 | 1 | 31 | 2 | 3 | 5 | 5 | 1 |  |  | 
Cc1c(O)cccc1C(=O)N[C@@H](CSc1ccccc1)[C@H](O)CN1C[C@H]2CCCC[C@H]2C[C@H]1C(=O)NC(C)(C)C | >93 | 203 | 1 | 67 | 2 | 5 | 3 | 6 | 1 |  |  | 
COC(=O)N[C@H](C(=O)N[C@@H](Cc1ccccc1)[C@@H](O)CN(Cc1ccc(-c2ccccn2)cc1)NC(=O)[C@@H](NC(=O)OC)C(C)(C)C)C(C)(C)C [ATAZANAVIR] | 145 | 39 | 1 | 31 | 16 | 6 | 34 | 14 | 1 | 11 | 355 | Ratio EC50 [15]: 5; Ratio EC50 [16]: 89; EC50 [12]: 296 nM; Ratio EC50 [17]: 56; Ratio EC50 [18]: 22; Ratio EC50 [19]: 43; Ratio EC50 [20]: 25; EC50 [13]: 4 nM; Ratio EC50 [21]: 18; Ratio EC50 [22]: 172; Ratio EC50 [23]: 3; EC50 [24]: 51 nM; Ratio EC50 [25]: 15; Ratio EC50 [26]: 32; Ratio EC50 [27]: 5; EC50 [14]: 7 nM
Cc1cccc(C)c1OCC(=O)N[C@@H](Cc1ccccc1)[C@@H](O)C[C@H](Cc1ccccc1)NC(=O)[C@H](C(C)C)N1CCCNC1=O [LOPINAVIR] |  |  |  |  |  |  |  |  |  |  | > 10000 | 
CC(C)c1nc(CN(C)C(=O)N[C@H](C(=O)N[C@@H](Cc2ccccc2)C[C@H](O)[C@H](Cc2ccccc2)NC(=O)OCc2cncs2)C(C)C)cs1 [RITONAVIR] | >141 | 1386 | 3 | 79 | 14 | 26.7 | 79 | 29 | 7 |  |  | 
